The text below walks through data of publication PMC9283305 (Nitric oxide : biology and chemistry, 2022).

Residue numbers refer to the chain shown, from its start. Numbers in names are those of the source. Like-named read-outs stand apart in the source and are kept apart here.

The conditions of assay [1]: cited from earlier work; for Nitrite reductase reaction rate constant: 37°C, 100 mM sodium phosphate, pH 7.4.
The conditions of assay [2]: 37°C, 100 mM sodium phosphate, pH 7.4; cited from earlier work.
Assay [3] in a line: Autoxidation of the ferrous-dioxygen. In kind it is biochemical, human. The procedure, abridged:
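Human Cygb WT and mutants were His-tagged, expressed in SoluBL21 cells and purified on Ni-NTA. Fe(II)-O2 was formed by excess dithionite reduction, then G25 gel filtration in aerobic buffer, mixed with prewarmed buffer at 37 °C and followed spectrally for 30–60 min. For two surface mutants, deoxy protein was made in a glovebox, desalted anaerobically and mixed 4:1 with O2-saturated buffer; read at 1 spectrum/s for 1000 s. At least triplicate; mean ± SD.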

Assay [4] in a line: Nitrite reduction to NO by ferrous globins in the presence of excess dithionite. As to conditions: for Nitrite reductase reaction rate constant: 37°C, 100 mM sodium phosphate, pH 7.4, excess dithionite. In kind it is biochemical, human. The procedure, abridged:
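Ran in 100 mM sodium phosphate, pH 7.4, 37 °C, with 2.5 mM dithionite to keep heme ferrous and remove O2. Globin (2–10 μM) was mixed with nitrite, typically 1–10 mM, or 250 μM–2 mM for distal-His mutants. Spectra were read over 350–700 nm and fit single-exponential; rate constants came from the nitrite series. At least triplicate, with ≥2 protein batches; mean ± SD.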

A short description of another assay: Oleic acid. In kind it is binding, human. The procedure, abridged:
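Oleate was titrated into ferric distal-His mutant globins with imidazole present: 250 μM, or a series of imidazole levels. Difference spectra were taken by subtracting the initial spectrum. The absorbance difference at the wavelength of largest change was fit against oleate concentration to give an apparent KD. Buffer was 100 mM sodium phosphate, pH 7.4, 25 °C.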

The conditions of assay [5]: cited from earlier work.
Assay [6] in a line: Imidazole binding to ferric cytoglobin by UV-Vis difference spectroscopy. On the set-up: species or system human. As to conditions: read-out: Imidazole KD; ferric protein. The method in brief: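 Ferric globin (5–15 μM) was titrated with imidazole stocks (1–100 mM) to about 100–15000 μM final. Buffer was 100 mM sodium phosphate, pH 7.4, at 25 °C. UV-Vis difference spectra were taken, and the max–min absorbance difference was plotted against ligand. KD came from a 1:1 quadratic binding fit. At least triplicate, with ≥2 protein batches; mean ± SD.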

The mark [7] stands for this setting: 37°C, 100 mM sodium phosphate, pH 7.4.
[8] abbreviates: 37°C, 100 mM sodium phosphate, pH 7.4, decay fit to a two-exponential equation.

B1: Neuroglobin Wild-type: wild-type human neuroglobin (protein, UniProt Q9NPG2 1-151, looked up)
Neuroglobin: MERPEPELIRQSWRAVSRSPLEHGTVLFARLFALEPDLLPLFQYNCRQFSSPEDCLSSPEFLDHIRKVMLVIDAAVTNVEDLSSLEEYLASLGRKHRAVGVKLSSFSTVGESLLYMLEKCLGPAFTPATRAAWSQLYGAVVQAMSRGWDGE
As to B1, in assay [1], the “Nitrite reductase reaction rate constant” value is 0.52 ± 0.19^d M^−1s^−1. For the same molecule, in assay [2], the Autoxidation rate is given as 0.23 ± 0.03^b min^−1.

B2: Neuroglobin H64L: His-tagged neuroglobin distal histidine His64(E7) to Leu mutant (protein, UniProt Q9NPG2 1-151, looked up, variant H64L)
Neuroglobin: B1 Neuroglobin with H64L
B2: in assay [3] (setting [7]), the Autoxidation rate is 0.010 ± 0.004 min⁻¹. For the same molecule, the “Nitrite reductase reaction rate constant” value in assay [4] came out at 302 ± 55 M⁻¹ s⁻¹.

B3: Neuroglobin H64A: human neuroglobin distal histidine His64(E7) to Ala mutant (protein, UniProt Q9NPG2 1-151, looked up, variant H64A)
Neuroglobin: B1 Neuroglobin with H64A
Consider B3, for which the “Nitrite reductase reaction rate constant” value in assay [1] is 1120 ± 140^d M^−1s^−1. The Autoxidation rate in assay [2] is recorded as 0.066 ± 0.005^b min^−1.

B4: Neuroglobin H64W: human neuroglobin distal histidine His64(E7) to Trp mutant (protein, UniProt Q9NPG2 1-151, looked up, variant H64W)
Neuroglobin: B1 Neuroglobin with H64W
On to B4, for which the “Nitrite reductase reaction rate constant” value in assay [1] is 7.6 ± 1.3^d M^−1s^−1. Also, the Autoxidation rate in assay [2] is 0.076 ± 0.006^b min^−1.

B5: Neuroglobin H64Q: human neuroglobin distal histidine His64(E7) to Gln mutant (protein, UniProt Q9NPG2 1-151, looked up, variant H64Q)
Neuroglobin: B1 Neuroglobin with H64Q
As to B5, in assay [1], the “Nitrite reductase reaction rate constant” value is reported as 387 ± 21^d M^−1s^−1. Also, the Autoxidation rate in assay [2] is 0.010 ± 0.002^b min^−1.

B6: H81A: human cytoglobin distal histidine His81(E7) to Ala mutant (protein, UniProt Q8WWM9 1-190, looked up, variant H81A)
Cytoglobin: MEKVPGEMEIERRERSEELSEAERKAVQAMWARLYANCEDVGVAILVRFFVNFPSAKQYFSQFKHMEDPLEMERSPQLRKAACRVMGALNTVVENLHDPDKVSSVLALVGKAHALKHKVEPVYFKILSGVILEVVAEEFASDFPPETQRAWAKLRGLIYSHVTAAYKEVGWVQQVPNATTPPATLPSSGP
As for B6, the Autoxidation rate in assay [3] (setting [7]) was 0.094 ± 0.038 min⁻¹. In assay [4], the “Nitrite reductase reaction rate constant” value turned out to be 1100 ± 100 M⁻¹ s⁻¹ and the “Fold increase in nitrite reduction rate constant versus Cygb WT” value is listed as “up to 1000 fold”. Also, the “Nitrite reductase reaction rate constant” value in assay [4] (listed as His81Ala) is given as “up to 1100 M^−1s^−1”.

B7: R84E: human cytoglobin surface mutant Arg84 to Glu (protein, UniProt Q8WWM9 1-190, looked up, variant R84E)
Cytoglobin: B6 Cytoglobin with A81H, R84E
Turning to B7, in assay [3] (setting [8]), the “Autoxidation rate constant for the fast phase” value is reported as 2.362 ± 0.359^c min^−1 and the “Autoxidation rate constant for the slower phase” value was 0.303 ± 0.037 min⁻¹. In addition, the “Share of the autoxidation decay accounted for by the fast phase” value in assay [3] (37°C, 100 mM sodium phosphate, pH 7.4, two-exponential fit) stood at 73 ± 12%. The “Fold increase in autoxidation rate constant as compared to WT” value in assay [3] (versus WT cytoglobin) is “roughly 10 fold”. Further, the “Nitrite reductase reaction rate constant” value in assay [4] worked out at 0.90 ± 0.30 M⁻¹ s⁻¹.

B8: V105Y: human cytoglobin hydrophobic surface patch mutant Val105 to Tyr (protein, UniProt Q8WWM9 1-190, looked up, variant V105Y)
Cytoglobin: B6 Cytoglobin with A81H, V105Y
On to B8, for which the Autoxidation rate in assay [3] (setting [7]) is 0.107 ± 0.018 min⁻¹. Besides, in assay [4], the “Nitrite reductase reaction rate constant” value came out at 3.76 ± 0.85 M⁻¹ s⁻¹ and the “Fold increase in nitrite reduction rate constant versus Cygb WT” value was found to be 3 fold.

B9: H81W: human cytoglobin distal histidine His81(E7) to Trp mutant (protein, UniProt Q8WWM9 1-190, looked up, variant H81W)
Cytoglobin: B6 Cytoglobin with A81W
In assay [3] (setting [7]), B9 returned an Autoxidation rate of 0.135 ± 0.034 min⁻¹. For the same molecule, in assay [4], the “Nitrite reductase reaction rate constant” value was found to be 10.7 ± 2.1 M⁻¹ s⁻¹.

B10: H81L: human cytoglobin distal histidine His81(E7) to Leu mutant (protein, UniProt Q8WWM9 1-190, looked up, variant H81L)
Cytoglobin: B6 Cytoglobin with A81L
B10: the Autoxidation rate in assay [3] (setting [7]) is 0.314 ± 0.043 min⁻¹. Besides, the “Nitrite reductase reaction rate constant” value in assay [4] came to 76 ± 16 M⁻¹ s⁻¹. Moreover, the “Nitrite reduction rate relative to Ngb H64L” value in assay [4] (relative to the Ngb H64L rate) is listed as “about 25%”. For the same molecule, the “Fold increase in oleic acid KD versus WT” value in the assay “Oleic acid” (versus Cygb WT) stood at 4 fold.

B11: K116E: human cytoglobin surface mutant Lys116 to Glu (protein, UniProt Q8WWM9 1-190, looked up, variant K116E)
Cytoglobin: B6 Cytoglobin with A81H, K116E
In assay [3] (setting [7]), B11 gave an Autoxidation rate of 0.366 ± 0.057 min⁻¹. In assay [4], the “Nitrite reductase reaction rate constant” value is 0.65 ± 0.14 M⁻¹ s⁻¹.

B12: T91D: human cytoglobin mutant Thr91 to Asp (protein, UniProt Q8WWM9 1-190, looked up, variant T91D)
Cytoglobin: B6 Cytoglobin with A81H, T91D
As for B12, the Autoxidation rate in assay [3] (setting [7]) worked out at 0.062 ± 0.005 min⁻¹. The “Nitrite reductase reaction rate constant” value in assay [4] is 1.24 ± 0.18 M⁻¹ s⁻¹.

B13: L108Q: human cytoglobin hydrophobic surface patch mutant Leu108 to Gln (protein, UniProt Q8WWM9 1-190, looked up, variant L108Q)
Cytoglobin: B6 Cytoglobin with A81H, L108Q
In the case of B13, the Autoxidation rate in assay [3] (setting [7]) stood at 0.116 ± 0.051 min⁻¹. The “Nitrite reductase reaction rate constant” value in assay [4] amounted to 0.66 ± 0.18 M⁻¹ s⁻¹.

B14: Cytoglobin Wild-type: wild-type (WT) human Cygb protein, His-tagged, recombinantly expressed (protein, UniProt Q8WWM9 1-190, looked up)
Cytoglobin: B6 Cytoglobin with A81H
modifications: His-tag
Take B14: the “Nitrite reductase reaction rate constant” value in assay [1] is 1.14 ± 0.07^e M^−1s^−1. The Nitrite reduction rate in assay [1] (in the presence of the intramolecular disulfide bond) was 32.3 M⁻¹ s⁻¹. Further, in assay [2], the Autoxidation rate is recorded as 0.270 ± 0.020^a min^−1. Moreover, the Binding to lipids entry in assay [5] (Cygb with the reduced thiols) was “little or no binding”. Moreover, the Kd – broadly, the equilibrium constant for the complex coming apart – is ~1 µM in assay [5] (read-out: KD for lipids such as oleic acid and cardiolipin); ~1000 µM in assay [6].

B15: H81Q: human cytoglobin distal histidine His81(E7) to Gln mutant (protein, UniProt Q8WWM9 1-190, looked up, variant H81Q)
Cytoglobin: B6 Cytoglobin with A81Q
B15 had an Autoxidation rate in assay [3] (setting [7]) of 0.019 ± 0.005 min⁻¹. In addition, the “Nitrite reductase reaction rate constant” value in assay [4] came to 210 ± 44 M⁻¹ s⁻¹. Besides, the “Change of oleic acid binding (apparent KD) in the presence of imidazole” value in “Oleic acid” (several saturating concentrations of imidazole (Figure 5)) was “slight upwards trend”.

B16: zebrafish Cygb1: zebrafish cytoglobin 1, a five-coordinate native globin (protein, UniProt Q8UUR3 1-174, looked up)
Cytoglobin-1: MEGDGGVQLTQSPDSLTEEDVCVIQDTWKPVYAERDNAGVAVLVRFFTNFPSAKQYFEHFRELQDPAEMQQNAQLKEHGQRVLNALNTLVENLRDADKLNTIFNQMGKSHALRHKVDPVYFKILAGVILEVLVEAFPQCFSPAEVQSSWSKLMGILYWQMNRVYAEVGWENSKK
As for B16, the Lipid binding result in assay [5] is reported as “do not show appreciable lipid binding”.
